Compounds with a hit are over-represented: about 2.2% of the library has one in this group of screens.
EBI2 antag: EBI2 (human) antagonism. 360,000 tested, 0.81% active. P32249. inhibition, % at 5 µM. EBI2 beta-arrestin recruitment, luminescence, 7a,25-OHC stimulated; in the data active means inhibition above about 38%;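 further: enzyme fragment complementation signal reports receptor beta-arrestin coupling in cells; 0% = agonist plus DMSO wells and 100% = wells without agonist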
HTR2A ag: mouse HTR2A agonism via beta-arrestin recruitment; P35363; CHO-K1 mHTR2A beta-arrestin complementation, luminescence; percent of 30 µM serotonin response; activation, % at 7.6 µM; 360,000 tested, 0.66% active; AID 624169;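 active means activation above a run cutoff, the mean activation of all tested compounds plus 3 SD, cut at about 14% in these data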;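 further: 0% = plate median of compound wells and 100% = 30 µM serotonin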
APJ ag: APJ receptor agonism; CHO-K1 APJ PathHunter beta-arrestin, luminescence; 0% DMSO wells, 100% apelin; activation, % at 20 µM; 330,000 tested, 0.11% active; AID 2520;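 active means activation more than six SD over the plate average, tested at 20 µM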;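 further: 0% = DMSO alone and 100% = apelin-13 at 10 nM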
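system = engineered CHO-K1 APJ arrestin reporter cells | input = 1000 cells per well | timing = overnight seeding, 90 min compound at 25 °C, 1 h detection | measured by = enzyme-fragment complementation luminescence | read-out = beta-arrestin recruitment to APJ as agonist activity, luminescent signal | control set = negative DMSO alone, positive Apelin-13 at 10 nM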
CCR6 antagonist: blocks CCL20-driven beta-arrestin recruitment at human CCR6; 340,000 tested, 0.49% active; AID 493098; CHO-K1 CCR6 PathHunter beta-arrestin, luminescence, CCL20-stimulated; inhibition, % at 20 µM; P51684;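 active means compounds whose inhibition of the agonist-driven luminescence signal at 20 µM reaches about 50%, limit read from the data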;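 further: cells stimulated with CCL20 at 14 nM final; plate controls were DMSO with CCL20 for no effect and DMSO without agonist for full effect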
CXCR6 inh: inhibitors of human CXCR6 receptor; AID 602244; inhibition, % at 20 µM; 360,000 tested, 0.36% active; O00574; CHO-K1 PathHunter CXCR6 beta-arrestin, luminescence; in the data active means inhibition above about 34%, passing the limit was not always enough;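 further: antagonist mode with CXCL16 agonist at 10 nM final; 0% = 10 nM CXCL16 with DMSO and 100% = unstimulated wells without agonist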
APJ antagonist: blocks the human apelin receptor APJ | AID 2521 | inhibition, % at 20 µM | 330,000 tested, 0.32% active | CHO-K1 APJ beta-arrestin complementation, luminescence;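 active means inhibition above about 40% at 20 µM, limit read from the data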;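 further: cells challenged with 10 nM apelin-13 agonist together with compound; plate controls were apelin-13 plus DMSO wells for no effect and DMSO wells lacking apelin-13 for full effect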
MOR ag counter: activates human mu opioid receptor in HTR2A counterscreen. shares compounds with HTR2A ag. U2OS OPRM1 beta-arrestin PathHunter, luminescence; DMSO 0%, DAMGO 9.3 µM 100%. activation, % at 9.3 µM. 2,300 tested, 5.3% active;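 active means mean activation above the mean of DMSO-only wells plus 3 SD, cut at about 0.5% in these data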
Target sequence (P35372 whole entry, looked up): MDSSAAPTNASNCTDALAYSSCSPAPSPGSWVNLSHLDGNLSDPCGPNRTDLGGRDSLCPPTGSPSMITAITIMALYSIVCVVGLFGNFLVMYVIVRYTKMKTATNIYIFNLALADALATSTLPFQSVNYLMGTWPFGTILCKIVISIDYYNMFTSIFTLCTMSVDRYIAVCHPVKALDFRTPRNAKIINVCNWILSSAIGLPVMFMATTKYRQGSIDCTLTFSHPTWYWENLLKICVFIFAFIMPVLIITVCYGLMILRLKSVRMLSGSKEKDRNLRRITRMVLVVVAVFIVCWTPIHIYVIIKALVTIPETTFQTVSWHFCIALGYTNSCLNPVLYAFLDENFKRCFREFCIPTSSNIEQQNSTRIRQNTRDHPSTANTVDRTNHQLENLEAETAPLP
m5-HT2A ag conf: confirmation of mouse HTR2A serotonin receptor agonists | shares compounds with HTR2A ag | CHO-K1 PathHunter beta-arrestin recruitment, luminescence; DMSO 0%, 30 µM serotonin 100% | activation, % at 7.6 µM | 2,300 tested, 19% active | AID 624381;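 active means mean activation across triplicates above the hit threshold derived in the original primary screen, cut at about 15% in these data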
Active calls of the source: *; / = no result given.

SMILES | EBI2 antag | HTR2A ag | APJ ag | CCR6 antagonist | CXCR6 inh | APJ antagonist | MOR ag counter | m5-HT2A ag conf
O=C(NC1(C(F)(F)F)NC(=O)N(c2ccc(F)cc2)C1=O)c1cccs1 (stereo not given) | 2 | 18* | 3 | 2 | 5 | -10 | 0 | -4
OCC1(Cc2ccc(Cl)cc2)CCN(CCCc2ccccc2)CC1 | 7 | 18* | -1 | 1 | 13 | 2 | 0 | 44*
CCN(C(=O)CSc1nnc(-c2ccccc2C)n1C)c1c(N)n(Cc2ccccc2)c(=O)[nH]c1=O | 0 | 14* | 2 | 3 | -2 | -22 | 0 | -2
COc1cccc2sc(NN)nc12 | -5 | -2 | -6 | 12 | 4 | 0 | / | /
CC(C)=CCC[C@H](C)C[C@@H]1Cc2[nH]c(=S)[nH]c(=O)c2[C@@H](c2ccc(F)cc2)O1 | 3 | 1 | / | / | 12 | / | / | /
O=C(COc1ccccc1)NC1CCSC1=O (stereo not given) | -4 | 21* | -1 | -6 | -1 | 13 | -1 | -3
Clc1ccc(CN2CCN(c3ncccn3)CC2)c(Cl)c1 | 16 | 16* | -2 | 12 | 0 | 13 | 0 | 103*
CCCCOc1ccc(C(=O)N/C(=C/C=C/c2ccccc2)C(=O)NCCCO)cc1 | 2 | -3 | -4 | 10 | 2 | 16 | / | /
Cc1sc2nc(SCc3ccc(C(=O)O)cc3)n(Cc3ccco3)c(=O)c2c1C | -3 | 16* | 0 | -5 | 4 | -1 | 0 | 8
CCN(CC)C(=S)Nc1ccc(OC(F)F)cc1 | 22 | 0 | 0 | 9 | 2 | -15 | / | /
CC(=O)Nc1ccc(SCCN2CC[C@@H](O)CCC2=O)cc1 | 2 | 30* | -2 | -6 | -3 | 5 | -1 | -4
CN(C(=O)c1cccc(NC(=O)Cc2ccc(NC(=O)C3CCN(C(=O)C4CCCCC4)CC3)cc2)c1)C1CC1 | -7 | 16* | / | 5 | 3 | / | 0.7* | 5
CC(C)NC(=O)C1(C)CN(S(C)(=O)=O)CC(=O)N1Cc1ccc2c(c1)OCO2 (stereo not given) | -3 | -1 | / | / | / | / | / | /
CCCCn1nnnc1C(c1ccccc1)N1CCN(c2ncc(C(F)(F)F)cc2Cl)CC1 (stereo not given) | 22 | 1 | / | / | 12 | / | / | /
CC(C)CCN(C(=O)C1CCCC1)c1c(N)n(Cc2ccccc2)c(=O)[nH]c1=O | -8 | 4 | -1 | 10 | 5 | -1 | / | /
Nc1sc(Cc2ccccc2)cc1C(=O)c1c(-c2ccccc2)[nH]c2ccccc12 | 15 | 1 | / | / | / | / | / | /
CCOC(=O)CN1C(=O)C(CC)Oc2ccccc21 (stereo not given) | 5 | 5 | -3 | 4 | 7 | 6 | / | /
O=C(O)c1cccc2c1C(=O)c1ccccc1-2 | 10 | -2 | 5 | -8 | -11 | -8 | / | /
CCOc1nc(-c2ccc(Cl)cc2)nc2ccccc12 | 5 | 27* | -1 | 3 | -4 | 11 | 0 | 1
O=C(Nc1nc2ccccc2n1CCOc1ccccc1)c1ccco1 | -11 | -6 | 0 | 39 | 31 | 2 | / | /
CN(C(=O)COC(=O)c1cncc(Br)c1)C1CCCCC1 | 2 | 19* | -5 | 4 | -1 | -6 | 0 | 0
NS(=O)(=O)c1ccc(NNC(=O)c2ccccc2)cc1 | -16 | -4 | 0 | -8 | 2 | -9 | / | /
COc1ccccc1Nc1nc(N)nc(CSc2nncn2C)n1 | 4 | 15* | 7 | 5 | -12 | -16 | 0 | 3

Screening data as filed in PubChem BioAssay.
